Measurements: publication PMC8100350 (International Journal for Parasitology: Drugs and Drug …, 2021)
Where two headings read alike, the source gives them in different places.

Key:
Type in all cases: cell-based
[1] = system: P. falciparum C2B; conditions: 48 h, 72 h and 96 h assays (all time points)
Outline: (§1)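 Sorbitol-synchronised ring stages in O+ erythrocytes, run as 48 h (1% parasitaemia, 1% haematocrit, label at start), 72 h (0.25%, 2.5%, label ~48 h) or 96 h (0.1%, 2%, medium change plus label ~72 h). Read-out was [3H]-hypoxanthine incorporation by scintillation. IC50 by log-linear interpolation against 0.5% DMSO; triplicate wells, ≥2 independent assays. RI = resistant-line IC50/3D7 IC50. Controls: chloroquine (Dd2), atovaquone (C2B), cycloguanil (FCR3).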

[2] = system: P. falciparum Dd2
Outline: as §1

[3] = system: P. falciparum 3D7; assay: [3H]-hypoxanthine incorporation growth inhibition assay, P. falciparum 3D7; conditions: for IC50: mean ± SD
[4] = system: Neonatal foreskin fibroblast (NFF) cells; assay: Human cell cytotoxicity assay, NFF; conditions: read-out: NFF IC50
Outline: (§2)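 NFF and HEK293 cells were grown in RPMI 1640 with 10% FCS and 1% streptomycin at 37 °C and 5% CO2. Exposure was 72 h. Growth inhibition was taken against matched DMSO controls. IC50 came from log-linear interpolation, as the mean ± SD of three independent experiments, each in triplicate.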

[5] = system: P. falciparum 3D7 parasites; assay: Isopentenyl pyrophosphate; conditions: for rescue of growth inhibitory activity by IPP supplementation: 96 h assay, 200 μM IPP; for IC50: Plasmodium falciparum, 3D7, 96 h
Outline: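 3D7 ring stages, sorbitol-synchronised, in O+ erythrocytes (0.1% parasitaemia, 2% haematocrit). Two identical 96 h assays ran in parallel, one with and one without 200 μM IPP. At ~72 h medium was replaced with fresh medium containing [3H]-hypoxanthine, incubated 24 h more, frozen, harvested and counted. Clindamycin was the positive control. IC50 by log-linear interpolation; triplicate wells, ≥3 independent experiments; unpaired t-test.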

[6] = system: human embryonic kidney (Hek293) cells; assay: Human cell cytotoxicity assay, HEK293; conditions: HEK293, read-out: HEK293 IC50
Outline: as §2

[7] = Plasmodium falciparum, 3D7, 48 h, read-out: P. falciparum 3D7 IC50, 48 h, 48 h assay (fast action)
[8] = Plasmodium falciparum, 3D7, 72 h, read-out: P. falciparum 3D7 IC50, 72 h, 72 h assay
[9] = Plasmodium falciparum, 3D7, 96 h, read-out: P. falciparum 3D7 IC50, 96 h, 96 h assay (slow action)

SMILES	Resistance Index (RI), C2B versus 3D7, text summary [1]	RI (Dd2 IC50/3D7 IC50), 48h ([2]; 48 h assay)	RI (Dd2 IC50/3D7 IC50), 72h ([2]; 72 h assay)	RI (Dd2 IC50/3D7 IC50), 96h ([2]; 96 h assay)	PfSI, Selectivity Index (mammalian cell IC50/P. falciparum IC50) ([3]; NFF or HEK293 IC50 / P. falciparum 3D7 72 h IC50)	IC50 [3, 7] [nM]	IC50 [3, 8] [nM]	IC50 [3, 9] [nM]	IC50 [4] [nM]	rescue of growth inhibitory activity by IPP supplementation [5]	IC50 [6] [nM]	IC50 ([5]; read-out: P. falciparum 3D7 IC50, +IPP) [nM]	IC50 ([5]; read-out: P. falciparum 3D7 IC50, -IPP) [nM]	fold less active than himbeline ([3]; 96 h assays, 3D7)	IC50 ([3]; read-out: P. falciparum 3D7 IC50, 96 h, 96 h assay (slow action)) [nM]
O=C1C(O)=C([C@H]2CC[C@H](c3ccc(Cl)cc3)CC2)C(=O)c2ccccc21 [ATQ, atovaquone]	> 2000	–	–	–	–	–	–	–	–	–	–	–	–	–	–
CCN(CC)CCCC(C)Nc1ccnc2cc(Cl)ccc12 (stereo not shown) [Chloroquine]	–	3	3	7	4555–5896	8 ± 2	6 ± 4	4 ± 2	35400 ± 3600	not rescued	27300 ± 13300	–	–	–	–
CCC[C@@H]1C[C@@H](C(=O)N[C@@H]([C@H]2O[C@H](SC)[C@H](O)[C@@H](O)[C@H]2O)[C@H](C)Cl)N(C)C1 [Clindamycin, clindamycin]	–	–	–	–	–	> 50000	9 ± 2	5 ± 2	–	rescued	–	> 500	4 ± 1	–	–
CCOC(=O)N[C@@H]1CC[C@@H]2[C@@H](C1)C[C@H]1C(=O)O[C@H](C)[C@H]1[C@H]2/C=C/c1ccc(-c2cccc(F)c2)cn1 [Vorapaxar]	–	–	–	–	–	11200 ± 3000	3930 ± 1070	3500	–	–	–	–	–	~ 6 fold	3520 ± 250
